Source: PubChem
Hits are enriched below; roughly 2.7% of the tested compounds scored in any of these assays.
pPAFAH FP inh: pPAFAH (human) enzyme inhibition; inhibition, % at 3.39 µM; Q13093; AID 463082; recombinant pPAFAH, FP-rhodamine probe fluorescence polarization; hit rate 1.5% among 330,000;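 active = inhibition above the mean inhibition across the screen plus 3 SD, cut at about 25% in these data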;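 also: inhibitors block binding of the rhodamine activity-based probe so polarization drops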
PAFAH2 inh: inhibitors of human PAFAH2. inhibition, % at 3.39 µM. Q99487. hit rate 0.99% among 340,000. recombinant PAFAH2, FP-rhodamine activity probe, fluorescence polarization;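 active = inhibition above the mean over all tested compounds plus 3 SD, cut at about 30% in these data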;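 also: inhibitors block probe labeling of enzyme so polarization drops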
PAFAH1B3 inh: blocks human PAF acetylhydrolase 1B catalytic subunit 3 | Q15102 | recombinant PAFAH1B3, FP-rhodamine probe, fluorescence polarization | inhibition, % at 3.39 µM | hit rate 0.28% among 340,000;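 active = inhibition above the screen-wide average of all tested compounds plus 3 SD, cut at about 25% in these data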
Target sequence (Q15102 whole entry, looked up): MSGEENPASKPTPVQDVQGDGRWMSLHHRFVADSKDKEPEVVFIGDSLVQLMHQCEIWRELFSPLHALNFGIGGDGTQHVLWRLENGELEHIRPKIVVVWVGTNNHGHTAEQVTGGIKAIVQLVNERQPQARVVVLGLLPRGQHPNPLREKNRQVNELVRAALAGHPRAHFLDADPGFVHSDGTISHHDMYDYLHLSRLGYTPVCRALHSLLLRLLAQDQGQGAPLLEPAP
ASAP1 inh: inhibitors of human ASAP1 ArfGAP activity | Q9ULH1 | ASAP1-stimulated ARF1 GTP hydrolysis, GDP FP detection | inhibition, % at 16.5 µM | hit rate 0.19% among 360,000 | AID 624377; in the data active = inhibition above about 25%
PAFAH1B2 FP inh: PAFAH1B2 (human) inhibition; recombinant PAFAH1B2, FP-rhodamine activity probe, fluorescence polarization; hit rate 1.2% among 340,000; AID 492953; inhibition, % at 3.39 µM;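 active = inhibition above the mean of all tested compounds plus 3 SD, cut at about 24% in these data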
ARFGAP1 inh: rat ARFGAP1 inhibition. AID 651572. inhibition, % at 16.5 µM. Arfgap1-stimulated ARF1 GTP hydrolysis, GDP FP detection. hit rate 0.26% among 360,000. Q62848;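 active = inhibition above a per-plate limit, mean inhibition of low control wells plus 3 SD, cut at about 25% in these data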
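Material – truncated rat Arfgap1 GAP domain · Buffer or medium – HEPES-based buffer, pH 7.5 · Reagent – human ARF1(Δ1-17)-GTP substrate · Dosing – 16.5 µM single point, 1.26% DMSO · Schedule – GTP hydrolysis reaction 2 h at 25 °C · Technique – GDP detection by fluorescence polarization · Benchmarks – No-Arfgap1 wells (100%) versus DMSO full-reaction wells (0%) · Repeats – single replicate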
ARFGAP1 confirm: confirmation of rat ARFGAP1 inhibitors; shares compounds with ARFGAP1 inh; ARFGAP1-stimulated ARF1 GTP hydrolysis, GDP tracer FP; inhibition, % at 16.5 µM; hit rate 30% among 890; AID 651608;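 active = average inhibition over triplicates above the hit cutoff set in the earlier primary screen, cut at about 25% in these data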
Target sequence (Q62848 whole entry, looked up): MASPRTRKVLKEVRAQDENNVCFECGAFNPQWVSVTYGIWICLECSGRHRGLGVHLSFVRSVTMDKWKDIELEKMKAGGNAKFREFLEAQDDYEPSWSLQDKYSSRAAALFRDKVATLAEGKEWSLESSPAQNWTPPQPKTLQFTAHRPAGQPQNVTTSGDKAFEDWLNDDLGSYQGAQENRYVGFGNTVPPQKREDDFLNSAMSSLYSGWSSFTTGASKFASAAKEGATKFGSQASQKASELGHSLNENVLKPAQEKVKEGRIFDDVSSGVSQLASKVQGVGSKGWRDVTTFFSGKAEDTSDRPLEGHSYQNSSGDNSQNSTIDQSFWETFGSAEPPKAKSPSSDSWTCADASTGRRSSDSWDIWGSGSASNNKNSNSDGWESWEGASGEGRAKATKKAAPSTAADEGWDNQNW
Hits are given with their value; i = inactive; nt = not tested or not shown.

SMILES | pPAFAH FP inh | PAFAH2 inh | PAFAH1B3 inh | ASAP1 inh | PAFAH1B2 FP inh | ARFGAP1 inh | ARFGAP1 confirm
O=C(COC(=O)CNS(=O)(=O)c1ccc2ccccc2c1)Nc1ccccc1Sc1ccccc1 | i | i | i | i | i | 30 | i
O=C1c2ccccc2C(=O)N1CCCc1c[nH]c2ccc(Cl)cc12 | i | i | i | i | i | 32.9 | i
CC(=O)Nc1cccc(-c2cc(NC=O)c3ncc(-c4ccc(C(C)=O)cc4)n3c2)c1 | nt | nt | nt | i | nt | 25.0 | i
COc1cc(N)c(Cl)cc1C(=O)OCC(=O)NCC1CCCO1 (stereo not drawn) | i | i | i | i | i | i | nt
Cc1ccc2[nH]c3c(=O)n(CC(=O)Nc4ccccc4N4CCN(C)CC4)ncc3c2c1 | i | i | i | i | i | 24.8 | 48.2
CCC1CCC2(CC1)SCC(=O)N2c1ccccc1 (stereo not drawn) | i | nt | nt | i | nt | i | nt
COc1cccc(OC)c1C(=O)Nc1ccc(S(=O)(=O)Nc2ncccn2)cc1 | i | i | i | i | i | 27.8 | i
O=C(COC(=O)c1ccco1)Nc1ccc2[nH]c(=O)[nH]c2c1 | i | i | i | i | i | i | nt
O=[N+]([O-])c1ccccc1Oc1cnc2ccccc2n1 | i | i | i | i | i | i | nt
COC(=O)c1ccc(/C(O)=C(\C#N)c2nc3ccccc3s2)cc1 | i | i | i | i | i | i | nt
COc1cccc2c1SCc1ccccc1C2CC(N)=O (stereo not drawn) | i | i | i | i | i | 30.6 | i
O=C1c2ccccc2/C(=C\c2ccc(O[C@@H]3CCCCO3)cc2)N1c1ccccc1 | nt | nt | nt | i | nt | i | nt
CC(=O)Nc1ccc(NC(=S)NC(=O)/C=C/c2ccc(Cl)cc2)cc1 | i | i | i | i | i | i | nt
Cc1ccc(C2(C)NC(=O)N(CC(=O)NC(=O)NC(C)C)C2=O)cc1 (stereo not drawn) | i | i | i | i | i | 29.8 | i
COc1ccc(-c2cc(NC=O)c3ncc(-c4ccc(C(C)=O)cc4)n3c2)cn1 | nt | nt | nt | i | nt | 29.2 | 34.3
COc1cccc(CNC(=O)c2cc3c(c(-c4cccc(-c5cccc(C#N)c5)c4)n2)[C@H](CCO)N(S(=O)C(C)(C)C)C3)c1 (stereo partly drawn) | nt | nt | nt | i | nt | i | nt
COc1ccc(CC(=O)Nc2ccc(S(=O)(=O)N3CCN(C)CC3)cc2)cc1 | i | i | i | i | i | i | nt
Cc1ccccc1Nc1c([N+](=O)[O-])cncc1[N+](=O)[O-] | i | i | i | i | i | 26.7 | i
O=C(Oc1ccc2ccc(=O)oc2c1)C1CCCCC1 | i | i | i | i | i | i | nt
CCOC(=O)c1ccccc1NC(=O)COC(=O)c1ccccc1C(=O)N(C)c1ccccc1 | i | i | i | i | i | i | nt
COC(=O)[C@]12C[C@H](CC(=O)NCCCN3CCCC3=O)C(=O)N(Cc3ccc4c(c3)OCO4)C1=C[C@H](COCc1ccccc1)O[C@@H]2C | nt | nt | nt | i | nt | i | nt
COc1ccc(S(=O)(=O)N2CCC(C(=O)NCc3cccnc3)CC2)cc1OC | i | i | i | i | i | i | nt
CCC(=O)Nc1ccc(NC(=O)CSc2nnnn2-c2ccc3c(c2)OCCO3)cc1 | i | i | i | i | i | 33.1 | 41.6
C/C(=N/NC(=O)c1cccs1)c1ccc(NC(=O)COc2ccc(Cl)cc2Cl)cc1 | i | i | i | i | i | 38.1 | 52.6
Cc1cccc(C2=CC(=O)CC(C)(C)C2=O)c1 | nt | nt | nt | i | nt | i | nt
SMILES | pPAFAH FP inh | PAFAH2 inh | PAFAH1B3 inh | ASAP1 inh | PAFAH1B2 FP inh | ARFGAP1 inh | ARFGAP1 confirm
O=C(/C=C/c1ccc(Cl)cc1)NC(=S)Nc1ccc(NC(=O)c2ccco2)cc1 | i | i | i | i | i | 86.2 | 110.0
COc1ccc(-c2csc(Nc3ccc(Oc4ccccc4)cc3)n2)cc1 | nt | nt | nt | i | nt | i | nt
COc1ccc(-c2cc(C(=O)Nc3cccc(S(=O)(=O)NCc4ccco4)c3)c3ccccc3n2)cc1OC | i | i | i | i | i | 26.4 | i
CCN(CC)c1ccc(N=Nc2nn(C)c(C)c2[N+](=O)[O-])cc1 | i | i | i | i | i | i | nt
CCN(CC)C(=O)c1[nH]cnc1C(=O)Nc1ccc(Cl)cc1 | i | i | i | i | i | i | nt
O=C(CSc1nnc(Nc2ccccc2)s1)NC1CC1 | i | i | i | i | i | i | nt
CC(=O)N1CCc2cc(S(=O)(=O)CCC(=O)N(C)Cc3ccco3)ccc21 | i | i | i | i | i | i | nt
N#CCCn1cc(/C=N/NC(N)=S)c(-c2ccc(-c3ccccc3)cc2)n1 | i | i | i | i | i | 27.3 | 25.7
CC1(c2nnc(Cc3ccccc3)o2)CC(c2ccncc2)=NO1 (stereo not drawn) | i | i | i | i | i | 42.7 | i
NC(=O)c1c(N)[nH]c(C(=O)c2ccccc2)c1-c1ccccc1Cl | nt | nt | nt | i | nt | i | nt
Cc1c(C=O)c(Cl)n(C)c(=O)c1C#N | i | i | i | i | i | 28.4 | i
CC1Cc2ccccc2N1C(=O)CN1CCC(n2nnc3cc(C(F)(F)F)ccc32)CC1 (stereo not drawn) | i | i | i | i | i | 28 | i
O=C(COC(=O)c1ccc(S(=O)(=O)N2CCCC2)cc1)Nc1ccccc1 | i | i | i | i | i | i | nt
CC[C@@]1(O)C(=O)OCc2c1cc1n(c2=O)Cc2cc3c(CN(C)C)c(O)ccc3nc2-1 | i | i | i | i | i | 25 | i
O=C1CCCC2=C1C(c1ccc(Br)cc1)c1c([nH]c(=S)[nH]c1=O)N2 (stereo not drawn) | i | i | i | i | i | i | nt
Cc1c(C(=O)NCc2nnc(-c3ccccc3)o2)oc2c(F)cccc12 | nt | i | i | i | i | i | nt
N#Cc1ccc(Nc2nc(-c3ccccc3)cs2)cc1 | nt | nt | nt | i | nt | 30.3 | i
COC(=O)C1=C(C)N(C)C(=NCC2CC2)NC1c1cccc(C(F)(F)F)c1 (stereo not drawn) | nt | nt | nt | i | nt | i | nt
O=C(CN(c1ccc(F)cc1)S(=O)(=O)c1ccc2c(c1)OCCO2)Nc1ccc2c(c1)OCO2 | i | i | i | i | i | 26.6 | i
COc1ccc(CN(C)C(=O)Cn2cnc(C(=O)Nc3ccc(C)c(C)c3)n2)cc1OC | i | i | i | i | i | 29.3 | i
O=C(Nc1ccc(F)cc1)c1ccc(C(=O)N2CCCC(O)C2)cc1 (stereo not drawn) | i | i | i | i | i | i | nt
CCN=C1NC(c2ccccc2C(F)(F)F)C(C(=O)OC)=C(C)N1C (stereo not drawn) | nt | nt | nt | i | nt | i | nt
COC(=O)C1=C(C)N(Cc2ccccc2C(F)(F)F)C(=NCc2ccc(OC)cc2)NC1c1ccc(F)cc1 (stereo not drawn) | nt | nt | nt | i | nt | i | nt
CC(=O)c1c(C)nc(Nc2nc3ccccc3s2)nc1C | i | nt | nt | i | nt | 25.1 | i
COc1cc(C(=O)O/N=C2\CCCc3c2ccc(OC)c3[N+](=O)[O-])cc(OC)c1OC | i | i | i | i | i | 25.1 | i
